Values joined by “and” are separate entries in the source; they are usually repeats but may differ in a detail not shown here. Identical values can stand only once. “Also recorded” adds a separate entry of the source. Marks after values point to notes of the source that are not given here.

By EC50 is commonly meant the concentration that produces a half-maximal response. As usually defined, the logP is a log measure of how a compound divides between an organic and an aqueous phase.

The test system of series [1] is 2D HepaRG. As to the kind of experiment: Cell viability assay. The class given is cell-based. As to conditions: Homo sapiens. A digest of the protocol: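 HepaRG seeded at 2.25 × 10⁵ cells/cm² in 96-well plates 7 days before exposure; plates gas-permeable sealed. Ranges: glycol ethers 10–1000 mM, metabolites 1–25 mM, ethanol 1–600 mM. Highest-concentration solutions neutralised to pH 7.4 with NaOH, filter-sterilised. ATP by CellTiter-Glo luminescence at 48 h and 7 days, as % untreated control. EC50 calculated. N = 3–4 biological repeats, triplicates.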

Series [2] relates to 3D HepaRG. As to the kind of experiment: Cell viability assay. As to conditions: for higher toxicity of metabolite compared to its solvent (EC50, 3D HepaRG): 2‐MPA vs β‐PGME, 2‐MAA vs EGME; for EC50: Homo sapiens, HepaRG. The class given is cell-based, human. A digest of the protocol: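 HepaRG spheroids formed from 3000 cells/well in U-bottom plates, 7 days pre-exposure. Dosing: half the medium replaced with twofold-concentrated compound; plates gas-permeable sealed. Ranges: glycol ethers 10–1000 mM, acid metabolites 1–25 mM, ethanol 1–600 mM; top solutions neutralised to pH 7.4, filtered. ATP by CellTiter-Glo luminescence at 48 h and 7 days, % of untreated control. EC50 calculated. N = 3–4 biological repeats, triplicates.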

The conditions of series [3]: Data derived from Pubchem ref PubChem (nih.gov); cited from earlier work.
For series [4] the following is noted: TK model parameter; ref Kerns et al. [54]; cited from earlier work.
For series [5] the following is noted: TK model parameter; ref Devanthéry et al. [20]; cited from earlier work.
Series [6] deals with 3D HepaRG. As to the kind of experiment: Albumin ELISA assay in 3D HepaRG supernatant. The class given is cell-based, human. As to conditions: 3D HepaRG exposed to 16 mM APAP for 48 h; untreated 78.4 ± 22.9 ng/mL.
For series [7], the system named is CYP2E1. As to the kind of experiment: Gene expression q‐RT‐PCR in HepaRG, CYP2E1. The format is cell-based, human. As to conditions: 7‐day exposure. In short, it runs like this: (§1)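 HepaRG seeded at 2.25 × 10⁵ cells/cm² in 96-well plates for 7 days. RNA extracted with Qiazol/TRIzol plus glycogen. Reverse transcription with M-MLV and oligo dT. TaqMan probe qPCR program: 95°C 10 min, then 40 cycles of 95°C 15 s and 60°C 1 min.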

Series [8] relates to ADH1C. Kind of series: Gene expression q‐RT‐PCR in HepaRG, ADH1C. The format is cell-based, human. As to conditions: 7‐day exposure. In short, it runs like this: as §1
Series [9] has as its system ALDH2. Kind of series: Gene expression q‐RT‐PCR in HepaRG, ALDH2. The class given is cell-based, human. As to conditions: 7‐day exposure. In short, it runs like this: as §1
For series [10], the system named is human hepatocytes. As to conditions: EGME, from reported Km and Vmax applying the scaling factors of this study.
For series [11], the system named is human hepatocytes. As to conditions: EGME; cited from earlier work.
For series [12] the following is noted: used for β‐PGME to PG in TK model; ref Gargas et al. [55]; cited from earlier work.
Series [13] deals with ADH / ALDH in human liver S9 fraction. As to the kind of experiment: Inhibition of 2‐MPA formation in S9 incubations. The format is biochemical. As to conditions: 5 mM β‐PGME, S9, NAD+ only, 45 min. A digest of the protocol:
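Human liver S9 (2 mg/mL) in 100 mM potassium phosphate pH 7.4, 3 mM MgCl₂. Substrate 5 mM, chosen below ADH saturation; NAD⁺ as sole cofactor. ADH inhibitor at 50 μM or ALDH inhibitor at 10 μM, final. 5 min preincubation; cofactor starts reaction; 45 min, 37°C, 300 rpm. Stopped with ice-cold acetonitrile. Acid metabolite by HPLC-MS/MS. N = 3, duplicates. One-way ANOVA/Dunnett versus control.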

The conditions of series [14]: plasma binding; measured data derived from literature ref 32; cited from earlier work.
Series [15] can be described thus: S9 fraction incubation, Michaelis–Menten kinetics β‐PGME to 2‐MPA. As to conditions: human, human liver S9 fraction, pH 7.4. The format is in vitro ADME, human. A digest of the protocol:
(§2)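 Human liver S9 (2 mg/mL), 100 mM phosphate pH 7.4, 3 mM MgCl₂, substrate 0.1–8 mM; 1 mM NAD⁺ plus 1 mM NADPH start the reaction after 5 min preincubation. 45 min, 37°C; cofactor-free controls; acetonitrile stop. Metabolite by HPLC-MS/MS. Km/Vmax by nonlinear Michaelis–Menten fit; CLint = Vmax/Km. Scaled via physiological factors; well-stirred model (QH 20.7 mL/min/kg, fu,inc by Hallifax–Houston). N = 3, duplicates.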

For series [16], the system named is human liver subcellular fraction (S9). Described as above. The class given is in vitro ADME. A digest of the protocol: as §2
A short description of series [17]: S9 fraction incubation, solvent loss and metabolite formation. As to conditions: human, human liver S9 fraction; for microsomal CLint at 700 μM: pH 7.4, CLint, in vitro, S9, measured, 700 μM β‐PGME; for CLint scaled at 700 μM: pH 7.4, Predicted CL int, in vivo. The format is in vitro ADME, human. A digest of the protocol: (§3)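 S9 2 mg/mL, 100 mM phosphate pH 7.4, 3 mM MgCl₂, 1 mM NAD⁺/NADPH; substrate 700 μM, 37°C. Aliquots at 1, 12, 23, 34, 45 min quenched with 2 volumes ice-cold acetonitrile; cofactor-free controls. Elimination or formation constant from slope of ln % parent remaining or ln metabolite versus time; CLint = k × volume / S9 protein. Scaled to CLh with well-stirred model. N = 3, duplicates.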

Series [18] deals with human liver subcellular fraction (S9). The description is as above. The format is in vitro ADME. As to conditions: for In vitro predicted hepatic organ clearance (CL h), CLmetMPA: measured; for Predicted CL h: well‐stirred liver model. A digest of the protocol: as §3
The nature of series [19]: Metabolite formation in the 3D HepaRG liver model. As to conditions: human, 3D HepaRG spheroids. The format is in vitro ADME, human. In short, it runs like this:
(§4)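 HepaRG spheroids (79 per well, 2772 cells each) formed 7 days in ultra-low-attachment micro-arrays. Substrate added as threefold concentrate to 5 mM final; 37°C, 5% CO₂, sealed. Supernatant sampled at 1, 15, 30, 45 min and 1, 6, 24 h, acetonitrile-quenched. Metabolite by HPLC-MS/MS. Formation constant from ln concentration versus time over 60 min; CLint per million cells. fu,inc by Kilford method (1.46 × 10⁶ cells/mL); well-stirred CLh. N = 3.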

Series [20] has as its system 3D HepaRG. As to the kind of experiment: Metabolite formation in the 3D HepaRG liver model. The class given is in vitro ADME, human. As to conditions: 3D HepaRG, metabolite formation. In short, it runs like this:
as §4

The conditions of series [21]: cited from earlier work.
The mark [22] stands for this setting: β‐PGME → 2‐MPA, S9 2 mg/mL, 45 min.

Regarding `COCC(=O)O` [2‐MAA, 2‐Methoxyacetic acid, reference compound], the EC50 came to 31 mM in series [1] (48 h), 16 mM in series [1] (168 h), 11 mM in [2] (48 h) and 9 mM in series [2] (168 h). Besides, in series [2], the “higher toxicity of metabolite compared to its solvent (EC50, 3D HepaRG)” value is on record as around 50 fold. In [3], the log partition coefficient (logP) was −0.30.

For `COC(C)C(=O)O` (stereo not drawn) [2‐MPA, 2‐Methoxypropionic acid], the 50% effective concentration (EC50) was found to be 81 mM in series [1] (48 h), 34 mM in series [1] (168 h), 46 mM in series [2] (48 h) and 26 mM in series [2] (168 h). Besides, the “higher toxicity of metabolite compared to its solvent (EC50, 3D HepaRG)” value in series [2] was “approximately fourfold; also recorded: approximately four times lower”. Also, the “Permeability coefficient (BBB) (PeMPA)” value in series [4] was 100 ×10⁻⁶ cm/s. The “Urinary excretion rate of 2‐MPA (KMPA)” value in [5] was 0.09 h⁻¹.

`CC(=O)Nc1ccc(O)cc1` [APAP, acetaminophen]: the “albumin secretion (albumin concentration in medium)” value in series [6] worked out at 1.78 ± 0.68 ng/mL.

For the compound `COCCO` [EGME, 2‐Methoxyethanol], the “expression of CYP2E1” value in [7] is recorded as “not induced”. Further, in [8], the “expression of ADH1C” value is reported as “not induced”. Besides, in series [9], the “expression of ALDH2” value is reported as “not induced”. Moreover, the log partition coefficient (logP) in series [3] is −0.80. Moreover, the “calculated in vitro CLint” value in [10] was 0.62 µL/min/mg. The V max in series [11] is 61.3 nmol/h/10^6 cells. Also, in [12], the “Kinetic constant EGME → EG (ethylene glycol) (CLmetPG)” value was 5 mL/min/kg.

For the compound `c1ccc(-c2ccc3nc(-c4ccccc4)cn3c2)cc1` [GA11, 2,6‐diphenylimidazo[1,2‐a]pyridine], the “2‐MPA formation compared to control incubations” value in series [13] (10 μM GA11 (ALDH inhibitor)) is given as “significantly reduced”.

In turn, `COCC(C)O` (stereo not drawn) [PGME, 1‐Methoxypropan‐2‐ol] had a concentration giving a half-maximal response (EC50) in series [2] (168 h) of 96 mM. In [7], the “expression of CYP2E1” value is on record as “not induced”. The “expression of ADH1C” value in [8] is on record as “not induced”. The “expression of ALDH2” value in series [9] is given as “not induced”. Also, the logP in series [3] was −0.49 −0.49. Moreover, the “fu,b” value in [14] is given as 0.540 ^c 0.540 ^c.

As for `CCO` [ethanol], the “expression of CYP2E1” value in [7] is on record as “not induced”. The “expression of ADH1C” value in [8] is on record as “not induced”. Moreover, in series [9], the “expression of ALDH2” value was “not induced”.

In the case of `Cc1cn[nH]c1` [fomepizole, 4‐methyl pyrazole], the “2‐MPA formation compared to control incubations” value in [13] (50 μM fomepizole (ADH inhibitor)) is listed as “significantly reduced”.

For the compound `COC(C)CO` (stereo not drawn) [β‐PGME, 2‐Methoxypropan‐1‐ol], it took 86 mM to reach a half-maximal effect in [2] (168 h) (EC50). Further, the CLint scaled in [15] turned out to be 0.6 ± 0.09 mL/min/kg. In addition, the microsomal CLint in series [15] was found to be 0.19 ± 0.03 µL/min/mg. In addition, the “Predicted CL h” value in [16] (S9, calculated (Vmax/Km), well‐stirred liver model) was 0.36 ± 0.05 mL/min/kg; in series [18] (S9, metabolite formation), 16.4 ± 0.47 mL/min/kg; in series [18] (S9, solvent loss) it was 5.00 ± 2.52 mL/min/kg and 5.03 ± 2.52 mL/min/kg; in series [20] (well‐stirred liver model) it was 9.07 ± 0.44 mL/min/kg. In addition, the “In vitro predicted hepatic organ clearance (CL h), CLmetMPA” value in [16] (S9, metabolite formation, calculated (V max/K m)) is 0.36 mL/min/kg; in series [18] (S9, metabolite formation), 16.4 mL/min/kg; in series [18] (S9, solvent loss), 5 mL/min/kg; in series [20] (measured) it was 9.07 mL/min/kg. The K m in series [16] (setting [22]) amounted to 5.572 ± 2.171 mM. Besides, in [16] (setting [22]), the V max turned out to be 1.04 ± 0.28 nmol/min/mg. In addition, the microsomal CLint at 700 μM in series [17] (metabolite formation) came to 40.9 ± 5.19 µL/min/mg; in series [17] (solvent loss) it was 3.8 ± 2.14 µL/min/mg. Moreover, the CLint scaled at 700 μM was 127 ± 16.1 mL/min/kg in [17] (S9, metabolite formation) and 11.8 ± 6.67 mL/min/kg in series [17] (S9, solvent loss). Besides, in series [18] (overall generated CLh values (S9 and 3D HepaRG), reported clearance rankings), the “clearance ranking based on in vitro predicted CLh values” is recorded as “low to medium clearance compound”. In addition, the CLint scaled at 5 mM in [19] came to 28.2 ± 2.5 mL/min/kg. The hepatocyte CLint at 5 mM in [19] was determined as 9.34 ± 0.83 µL/min/1e6 cells. For the same compound, the microsomal CLint at 5 mM in [19] amounted to 9.62 ± 0.85 µL/min/mg. In [3], the logP is on record as −0.49 −0.49. The “fu,b” value in series [14] is on record as 0.540 ^c 0.540 ^c. Also, the “excretion of conjugated β‐PGME” value in series [21] is listed as 3%. The “β‐PGME excreted as 2‐MPA” value in [21] (published rat studies) is listed as “more than 60%”.

These data come from paper PMC11629119 (Pharmacology Research & Perspectives, 2024).
